We go through five molecules from paper PMC12139872 (bioRxiv, 2025).

Data set [1] addresses T1, human glutathione reductase (GSR) (Homo sapiens, UniProt P00390).
T1 sequence (P00390 44-522): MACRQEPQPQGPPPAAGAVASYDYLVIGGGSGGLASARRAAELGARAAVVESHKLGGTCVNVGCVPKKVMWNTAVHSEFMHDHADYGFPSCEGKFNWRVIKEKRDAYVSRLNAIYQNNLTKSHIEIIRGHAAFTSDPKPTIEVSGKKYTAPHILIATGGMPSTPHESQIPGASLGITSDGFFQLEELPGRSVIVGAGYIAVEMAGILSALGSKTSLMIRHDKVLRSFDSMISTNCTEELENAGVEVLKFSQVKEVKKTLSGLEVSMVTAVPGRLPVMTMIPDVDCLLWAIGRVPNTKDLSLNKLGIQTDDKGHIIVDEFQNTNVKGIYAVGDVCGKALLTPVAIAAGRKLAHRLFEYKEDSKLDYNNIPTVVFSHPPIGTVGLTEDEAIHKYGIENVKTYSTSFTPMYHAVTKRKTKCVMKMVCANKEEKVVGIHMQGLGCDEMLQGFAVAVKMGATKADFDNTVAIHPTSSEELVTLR
The data set can be described thus: Differential scanning fluorometry. The settings on record: 5 μM GSR, 20 μM compound. It is filed as binding. The method in brief: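 Human GSR (5 µM final), compound (20 µM final) and 5X SYPRO Orange were combined in 20 mM HEPES pH 7.4, 100 mM NaCl, 1% DMSO. Controls: no protein, compound fluorescence, plate autofluorescence, plus 2-AAPA as positive control. Plates were heated from 25 to 95 °C at 1-min steps with FRET-channel readout. Tm was taken from the dRFU derivative, and significance was tested by Student's t-test.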

The subject of data set [2] is MOLM-13. Description: Cytotoxicity of antioxidants. It is filed as cell-based. The settings on record: 72-hour treatment. The method in brief:
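Each antioxidant (GSH, GSSG, tocopherol, ascorbate) was dissolved in sterile water and applied alone to MOLM-13 cells.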

For `CC(=O)NC(CSC(=S)Nc1ccc(NC(=S)SCC(NC(C)=O)C(=O)O)cc1)C(=O)O` (centres unmarked) [Compound 2-AAPA, 2-AAPA], the “change in melting temperature (Tm) of GSR” value in data set [1] was “significantly changed the melting temperature”.
Consider `Cc1c(C)c2c(c(C)c1O)CC[C@@](C)(CCC[C@H](C)CCC[C@H](C)CCCC(C)C)O2` [tocopherol], for which the “concentrations at which antioxidant is toxic to MOLM-13” value in data set [2] was “higher than 62.5 μM”.
Turning to `N[C@@H](CCC(=O)N[C@@H](CS)C(=O)NCC(=O)O)C(=O)O` [GSH, reduced glutathione], the “toxicity of exogenously supplemented antioxidant to MOLM-13 (in words)” value in data set [2] was “not toxic”.
Take `O=C1O[C@H]([C@@H](O)CO)C(O)=C1O` [ascorbate]: in data set [2], the “concentrations at which antioxidant is toxic to MOLM-13” value was over 15.63 µM.
Turning to oxidized glutathione [GSSG], in data set [2], the “toxicity of exogenously supplemented antioxidant to MOLM-13 (in words)” value is recorded as “not toxic”.
